pIC50: −log10 of the molar value.

The values that follow come from ChEMBL document CHEMBL4387752, “Identification of substituted benzothiazole sulfones as potent and selective inhibitors of endothelial lipase” (Bioorg Med Chem Lett, 2019).

Series [1] is described as follows: Metabolic stability in Balb/c mouse liver microsomes assessed as parent compound remaining at 0.5 uM measured after 10 mins. Format: ADME, Microsome. The settings on record: read-out: Stability. The essentials: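 Test compound at 0.5 μM was incubated for 10 min with mouse liver microsomes. The read-out is the percentage of parent remaining.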
A short description of series [2]: Cmax in Balb/c mouse at 20 mg/kg, po. Format: ADME, organism-based. Further details: dose 20 mg/kg, route oral. Particulars: in vivo. The essentials:
(§1)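 Oral PK in fasted male balb/c mice. Dosing vehicle was ethanol/PEG 400/water (10:60:30).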

A short description of series [3]: Plasma concentration in Balb/c mouse at 10 mg/kg, po measured after 7 hrs. Format: ADME, organism-based. The essentials: as §1
Series [4] has as its target T1, Endothelial lipase (Mus musculus, UniProt Q9WVG5).
T1 sequence (Q9WVG5 whole entry): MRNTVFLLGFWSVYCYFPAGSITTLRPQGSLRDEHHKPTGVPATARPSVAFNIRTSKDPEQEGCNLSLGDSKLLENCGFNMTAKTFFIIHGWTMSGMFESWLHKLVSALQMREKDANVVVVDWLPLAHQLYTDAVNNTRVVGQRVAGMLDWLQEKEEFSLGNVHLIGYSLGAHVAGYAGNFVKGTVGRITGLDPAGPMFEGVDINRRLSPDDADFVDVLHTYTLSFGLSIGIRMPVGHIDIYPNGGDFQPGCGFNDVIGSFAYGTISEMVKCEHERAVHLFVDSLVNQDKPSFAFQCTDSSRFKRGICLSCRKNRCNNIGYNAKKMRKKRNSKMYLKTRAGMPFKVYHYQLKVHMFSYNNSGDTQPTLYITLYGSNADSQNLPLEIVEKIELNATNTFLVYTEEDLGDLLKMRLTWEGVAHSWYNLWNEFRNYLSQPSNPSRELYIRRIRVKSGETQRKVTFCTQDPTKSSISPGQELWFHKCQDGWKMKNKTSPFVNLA
The series is described as follows: Inhibition of mouse endothelial lipase expressed in HEK293F cells using D31-POPC-HDL as substrate incubated for 2 hrs in presence of mouse plasma by LC/MS analysis. The essentials: (§2)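 IC50 values were derived from the means of duplicate inhibition measurements.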

Series [5] is described as follows: Cmax in Balb/c mouse at 30 mg/kg, po. Format: ADME, organism-based. Further details: dose 30 mg/kg, route oral. Particulars: in vivo. The essentials: as §1
A short description of series [6]: Plasma concentration in Balb/c mouse at 10 mg/kg, po measured after 24 hrs. Format: ADME, organism-based. In outline:
as §1

A short description of series [7]: Total AUC in Balb/c mouse at 30 mg/kg, po measured after 24 hrs. Format: ADME, organism-based. On the set-up: dose 30 mg/kg, route oral, time AUCmax. The settings on record: in vivo. In outline:
as §1

Series [8] in a line: Tmax in Balb/c mouse at 10 mg/kg, po. Particulars: in vivo. The format is ADME, organism-based. In outline: as §1
A short description of series [9]: Cmin in C57BL/6 mouse at 20 mg/kg, po bid measured after 24 hrs. Format: ADME, organism-based. Particulars: in vivo, read-out: Cmin. In outline:
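Satellite PK cohort of wild-type C57BL/6 mice given 20 mg/kg p.o. b.i.d. over 4 days. Plasma levels were taken at 8, 24 and 102 h.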

For series [10], the target named is T1, Endothelial lipase. The experiment in a line: Inhibition of endothelial lipase in hepatic lipase knock-out mouse plasma using D31-POPC-HDL as substrate incubated for 2 hrs by LC/MS analysis. The format is cell-free. The essentials:
as §2

Series [11] can be described thus: Tmax in Balb/c mouse at 30 mg/kg, po. Format: ADME, organism-based. The settings on record: in vivo. In outline: as §1

`COCCS(=O)(=O)C(C(=O)NCC(=O)NC1CC1)c1nc2ccc(-c3ccc(F)nc3)cc2s1` (stereo unspecified): the remaining at 10 min, 0.5 µM in [1] was 81%. Further, the figures for the Cmax in series [2] and in [5] were 143000 nM and 142000 nM, respectively. This molecule also had a concentration at 7 h in series [3] of 1700 nM. The pIC50 at Endothelial lipase [4] was 6.92; against Endothelial lipase [10], 6.51. Besides, the concentration at 24 h was found to be 14 nM in series [6] and 1800 nM in series [9]. Besides, the AUC at 24 h in [7] amounted to 240 µM·h. Besides, the Tmax was determined as 60 min in [8] and 15 min in series [11].

In general, Cmax refers to the highest concentration seen after dosing. The pIC50 is −log10 of the IC50, conventionally taken in molar units. In general, AUC refers to the area under the concentration-time curve, a measure of exposure. Read a high AUC as more exposure. Broadly, the Tmax is the time at which the peak concentration occurs.
